Experimental data from ChEMBL document CHEMBL4257458, “Antiproliferative activities of alkaloid-like compounds” (Medchemcomm, 2017).
pIC50: −log10 of the molar value. Activity calls are given as the source filed them. No cut-off for these calls is given here.

Columns and labels:
MDA-MB-231 [1] = test: Growth inhibition of human MDA-MB-231 cells at 50 uM after 48 hrs by MTS assay; format: functional, cell-based
In short: (§1)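 Cells in DMEM with 10% FBS and 1% penicillin/streptomycin, 37 °C, 5% CO2; 7 × 10^3 cells per well, serum removed after 24 h, then compound (1–50 μM; DMSO ≤0.1%) for 48 h. MTS reagent 4 h at 37 °C, OD 550 nm; blank-subtracted, normalised to DMSO control (100%). IC50 by nonlinear regression; triplicates.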

MDA-MB-231 [2] = test: Growth inhibition of human MDA-MB-231 cells after 48 hrs by MTS assay; format: functional, cell-based; conditions: MDA-MB-231, 48 h; in short: as §1
Vero = test: Antiproliferative activity against African green monkey Vero cells harboring GFP at 50 ug/ml after 4 days by fluorescence assay relative to control; format: cell-based; conditions: chlorocebus sabaeus, 96 h
In short: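 GFP-expressing VERO (ATCC CCL-81 stably transfected with pEGFP-N1) in MEM with 10% heat-inactivated FBS, pyruvate, NaHCO3 (geneticin omitted during assay); 3.3 × 10^4 cells per mL; compound added, 4 days at 37 °C, 5% CO2; quadruplicate; fluorescence ex 485/em 535 nm, day-0 signal subtracted; % cytotoxicity = [1 − (FU treated/FU 0.5% DMSO)] × 100; ellipticine positive control.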

MDA-MB-231 [3] = test: Cell cycle arrest in human MDA-MB-231 cells assessed as increase in G2/M phase at 20 uM after 24 hrs by propidium iodide staining based flow cytometry relative to control; format: functional
In short: (§2)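 MDA-MB-231 seeded at 5 × 10^5 per well, serum-starved 24 h, then treated 24 h (DMSO 0.1% control). Fixed overnight in 80% ethanol at 0 °C, washed, resuspended in PBS with 0.1% Triton X-100 and 0.1 mg mL−1 RNase A, stained with PI (50 μg mL−1) 30 min dark at 37 °C; flow cytometry, 1 × 10^4 events per sample; mean ± SEM of ≥3 independent experiments.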

MCF7 [4] = test: Antiproliferative activity against human MCF7 cells at 50 uM after 48 hrs by MTS assay; format: functional, cell-based; in short: as §1
MDA-MB-231 [5] = test: Growth inhibition of human MDA-MB-231 cells assessed as cell viability at 50 uM after 48 hrs by MTS assay relative to control; format: functional; conditions: MDA-MB-231, 48 h, read-out: Activity; in short: as §1
MDA-MB-231 [6] = test: Induction of apoptosis in human MDA-MB-231 cells after 48 hrs by Annexin V-FITC/propidium iodide staining based flow cytometry; format: functional, cell-based
In short: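 MDA-MB-231 at 1 × 10^5 per well, treated 48 h, 24 h after serum removal, at 20–40 μM (DMSO 0.1% v/v control). Cells trypsinised, washed in cold PBS, stained with Annexin V-FITC and PI (50 μg mL−1) in binding buffer, 20 min dark at 0 °C; flow cytometry scoring viable, early/late apoptotic and necrotic fractions; 3 independent experiments.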

MDA-MB-231 [7] = test: Antiproliferative activity against human MDA-MB-231 cells assessed as cell viability at 20 uM after 48 hrs by MTS assay relative to control; format: functional; conditions: MDA-MB-231, 48 h, read-out: Activity; in short: as §1
MDA-MB-231 [8] = test: Cell cycle arrest in human MDA-MB-231 cells assessed as decrease in G0/G1 phase at 20 uM after 24 hrs by propidium iodide staining based flow cytometry relative to control; format: functional; set-up: scale not given: the % may be the effect or the level left; in short: as §2
CAKI-1 = test: Growth inhibition of human Caki1 cells after 48 hrs by SRB assay; format: functional, cell-based; conditions: CAKI-1, 48 h
SF-539 = test: Growth inhibition of human SF539 cells after 48 hrs by SRB assay; format: functional, cell-based; conditions: SF-539, 48 h
SK-MEL-5 = test: Growth inhibition of human SK-MEL-5 cells after 48 hrs by SRB assay; format: functional, cell-based; conditions: SK-MEL-5, 48 h
Hs-578T = test: Growth inhibition of human Hs 578T cells after 48 hrs by SRB assay; format: functional, cell-based
EKVX = test: Growth inhibition of human EKVX cells after 48 hrs by SRB assay; format: functional, cell-based
MDA-MB-231 [9] = test: Growth inhibition of human MDA-MB-231 cells after 48 hrs by SRB assay; format: functional, cell-based; conditions: MDA-MB-231, 48 h
COLO 205 = test: Growth inhibition of human COLO205 cells after 48 hrs by SRB assay; format: functional, cell-based; conditions: COLO 205, 48 h
HL-60(TB) = test: Growth inhibition of human HL-60(TB) cells after 48 hrs by SRB assay; format: functional, cell-based; conditions: HL-60, 48 h
NCI-H522 = test: Growth inhibition of human NCI-H522 cells after 48 hrs by SRB assay; format: functional, cell-based; conditions: NCI-H522, 48 h
MDA-MB-231 [10] = test: Antiproliferative activity against human MDA-MB-231 cells assessed as cell viability at 75 uM after 48 hrs by MTS assay relative to control; format: functional; conditions: MDA-MB-231, 48 h, read-out: Activity
MOLT-4 = test: Growth inhibition of human MOLT4 cells after 48 hrs by SRB assay; format: functional, cell-based; conditions: MOLT-4, 48 h
CCRF-CEM = test: Growth inhibition of human CCRF-CEM cells after 48 hrs by SRB assay; format: functional, cell-based
SW-620 = test: Growth inhibition of human SW620 cells after 48 hrs by SRB assay; format: functional, cell-based; conditions: SW-620, 48 h
RPMI-8226 = test: Growth inhibition of human RPMI8226 cells after 48 hrs by SRB assay; format: functional, cell-based; conditions: RPMI-8226, 48 h
OVCAR-3 = test: Growth inhibition of human OVCAR3 cells after 48 hrs by SRB assay; format: functional, cell-based; conditions: OVCAR-3, 48 h
DU-145 = test: Growth inhibition of human DU145 cells after 48 hrs by SRB assay; format: functional, cell-based; conditions: DU-145, 48 h
SK-MEL-28 = test: Growth inhibition of human SK-MEL-28 cells after 48 hrs by SRB assay; format: functional, cell-based; conditions: SK-MEL-28, 48 h
MDA-MB-435 = test: Growth inhibition of human MDA-MB-435 cells after 48 hrs by SRB assay; format: functional, cell-based; conditions: MDA-MB-435, 48 h
RXF 393 = test: Growth inhibition of human RXF393 cells after 48 hrs by SRB assay; format: functional, cell-based; conditions: RXF 393, 48 h
T47D = test: Growth inhibition of human T47D cells after 48 hrs by SRB assay; format: functional, cell-based
PC-3 = test: Growth inhibition of human PC3 cells after 48 hrs by SRB assay; format: functional, cell-based; conditions: PC-3, 48 h
MCF7 [11] = test: Growth inhibition of human MCF7 cells after 48 hrs by SRB assay; format: functional, cell-based; conditions: MCF7, 48 h
HT-29 = test: Growth inhibition of human HT-29 cells after 48 hrs by SRB assay; format: functional, cell-based; conditions: HT-29, 48 h

Structure (SMILES): CCC(=O)N[C@@]1(C)C2CC[C@@]3(C)N=C(CC)C1CC3C2 (relative stereo)
- growth inhibition (GI) (MDA-MB-231 [1]): inactive

Structure (SMILES): COC(=O)C[C@H]1C(=O)C=C2C3CC4CC(CC[C@@]4(C)N21)[C@]3(C)NC(C)=O (some centres not stated)
- growth inhibition (GI) (MDA-MB-231 [1]): inactive
- pIC50 (MDA-MB-231 [2]): < 4.30

Structure (SMILES): C[C@]1(NC(=O)CCl)C2CC[C@@]3(C)N=C(CCl)C1CC3C2 (relative stereo)
- Activity (Vero): 84%
- Activity (MDA-MB-231 [3]): 15%
- Activity (MCF7 [4]): inactive
- viability at 50 µM (MDA-MB-231 [5]): 24%
- Activity (MDA-MB-231 [6]): Dose-dependent effect
- viability at 20 µM (MDA-MB-231 [7]): 90%
- Activity (MDA-MB-231 [8]): 20%
- pIC50 (MDA-MB-231 [2]): 5.10

Structure (SMILES): CC(=O)N[C@@]1(C)C2CC[C@@]3(C)N=C(C)C1CC3C2 (relative stereo)
- growth inhibition (GI) (MDA-MB-231 [1]): inactive

Structure (SMILES): CCC(=O)N[C@@]1(C)C2CC[C@]3(C)C(C2)CC1[C@H](CC)N3C (some centres not stated)
- growth inhibition (GI) (MDA-MB-231 [1]): inactive

Structure (SMILES): CCC(=O)N[C@@]1(C)C2CC[C@@]3(C)N[C@@H](CC)C1CC3C2 (some centres not stated)
- growth inhibition (GI) (MDA-MB-231 [1]): inactive

Structure (SMILES): COC(=O)/C=C1\C(=O)C=C2C3CC4CC(CCC4(C)N21)C3(C)NC(C)=O (configuration not stated)
- Activity (Vero): 77%
- pIC50 (CAKI-1): 5.28
- pIC50 (SF-539): 5.48
- pIC50 (SK-MEL-5): 5.20
- pIC50 (Hs-578T): 4.96
- pIC50 (EKVX): 4.91
- pIC50 (MDA-MB-231 [9]): 4.41
- pIC50 (COLO 205): 5.11
- pIC50 (HL-60(TB)): 5.26
- pIC50 (NCI-H522): 5.70
- viability at 75 µM (MDA-MB-231 [10]): 80%
- pIC50 (MOLT-4): 5.62
- pIC50 (CCRF-CEM): 5.36
- pIC50 (SW-620): 5.55
- pIC50 (RPMI-8226): 5.39
- pIC50 (OVCAR-3): 4.93
- pIC50 (DU-145): 4.77
- pIC50 (SK-MEL-28): 5.74
- pIC50 (MDA-MB-435): 5.23
- pIC50 (RXF 393): 5.17
- pIC50 (T47D): 4.64
- pIC50 (PC-3): 4.80
- pIC50 (MCF7 [11]): 5.15
- pIC50 (HT-29): 5.12

Structure (SMILES): CC(=O)N[C@@]1(C)C2CC[C@@]3(C)N[C@@H](C)C1CC3C2 (some centres not stated)
- growth inhibition (GI) (MDA-MB-231 [1]): inactive

Structure (SMILES): CC(=O)N[C@@]1(C)C2CC[C@@]3(C)N=C(CCl)C1CC3C2 (relative stereo)
- growth inhibition (GI) (MDA-MB-231 [1]): inactive

Structure (SMILES): CC(=O)N[C@@]1(C)C2CC[C@]3(C)C(C2)CC1[C@H](C)N3C (some centres not stated)
- growth inhibition (GI) (MDA-MB-231 [1]): inactive

Structure (SMILES): CC(=O)N[C@@]1(C)C2CC[C@@]3(C)N[C@@H](CCl)C1CC3C2 (some centres not stated)
- growth inhibition (GI) (MDA-MB-231 [1]): inactive
